The values below come from ChEMBL document CHEMBL1122750, “8-Hydroxy-2-(alkylamino)tetralins and related compounds as central 5-hydroxytryptamine receptor agonists” (1984).

Assay [1] concerns the target T1, Serotonin (5-HT) receptor (Rattus norvegicus) (UniProt P35563+P35365+P32305+P31388+Q9JJ16+P28564+P30994+Q62758+P08909+P14842+P30940+P35364+P19327+P28565). Nature of the assay: Subcutaneous dose giving half-maximal decrease of 5-HTP formation in the rat brain (limbic). Type of assay: functional, tissue-based. In short, it runs like this: (§1)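 Male Sprague-Dawley rats (200–350 g) were reserpinized. Reserpine was dissolved in glacial acetic acid and made up with 5.5% glucose. Test drug was given sc in saline, at neutral pH, 5 or 10 mL/kg. Brain-part 5-HTP formation was measured spectrofluorometrically. ED50 (half-maximal decrease) came from 4–6 dose levels, n = 3-5.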

The target of assay [2] is T1, Serotonin (5-HT) receptor (Rattus norvegicus). Nature of the assay: Subcutaneous dose giving half-maximal decrease of 5-HTP formation in the rat brain (striatum). Type of assay: functional, tissue-based. In a few lines:
as §1

For assay [3] the target is unchanged. Nature of the assay: Subcutaneous dose giving half-maximal decrease of 5-HTP formation in the rat brain hemispheres (cortex). The assay is classed as functional, tissue-based. In a few lines: as §1
Assay [4] concerns the target T2, Dopamine receptor (Rattus norvegicus) (UniProt P25115+P19020+P30729+P18901+P61169). The assay can be described thus: Subcutaneous dose giving half-maximal decrease of Dopa formation in the rat brain (limbic). Type of assay: functional, tissue-based.
The target in assay [5] is T2, Dopamine receptor (Rattus norvegicus). Nature of the assay: Subcutaneous dose giving half-maximal decrease of Dopa formation in the rat brain (striatum). Type of assay: functional, tissue-based.
For assay [6], the system named is Rattus norvegicus. Nature of the assay: Compound was tested for subcutaneous dose giving half-maximal decrease of Dopa formation in the rat brain (limbic). The assay is classed as functional. As to conditions: sc.
The test system of assay [7] is Rattus norvegicus. Nature of the assay: Compound was tested for subcutaneous dose giving half-maximal decrease of Dopa formation in the rat brain (striatum). The assay is classed as functional. The following applies: sc.
Assay [8] deals with Rattus norvegicus. The assay can be described thus: Compound was tested for subcutaneous dose giving half-maximal decrease of 5-HTP formation in the rat brain (limbic); Inactive. Type of assay: functional, organism-based. In short, it runs like this: as §1
In assay [9] the test system is Rattus norvegicus. The assay can be described thus: Compound was tested for subcutaneous dose giving half-maximal decrease of 5-HTP formation in the rat brain (striatum); Inactive. The assay is classed as functional, organism-based. In short, it runs like this:
as §1

For assay [10], the system named is Rattus norvegicus. The assay can be described thus: Compound was tested for subcutaneous dose giving half-maximal decrease of 5-HTP formation in the rat brain hemispheres (cortex); Inactive. The assay is classed as functional, organism-based. In a few lines:
as §1

Activity calls are given as the source filed them. The calls are words filed in the database; no cut-off is given here.

The term ED50 denotes the dose that gives a 50% effect, or the effect in half of the subjects. Turning to `Oc1cccc2c1CC(N1CCCCC1)CC2` (stereo not given), the ED50 in assay [1] came out at 1.6 µmol/kg; in assay [2], 1.1 µmol/kg; in assay [3], 1.4 µmol/kg. The ED50 entry in assay [4] and in [5] was “inactive” each time.

`CCCN(CCC)[C@@H]1CCc2cccc(O)c2C1`: the results for the ED50 in assay [1], in assay [2] and in assay [3] were 0.036 µmol/kg, 0.047 µmol/kg and 0.05 µmol/kg, respectively. For the same molecule, the ED50 result in [4] and in assay [5] was “inactive” in each case.

In the case of `CN(C)C1CCc2cccc(O)c2C1` (stereo not given), the figures for the median effective dose (ED50) in [1], in [2] and in assay [3] were 0.38 µmol/kg, 0.43 µmol/kg and 0.36 µmol/kg, respectively. Moreover, the ED50 result in assay [4] and in assay [5] was “inactive” throughout.

With `CCCCN(CCC)C1CCc2cccc(O)c2C1` (stereo not given), the ED50 came to 0.27 µmol/kg in assay [1], 0.26 µmol/kg in assay [2] and 0.34 µmol/kg in assay [3]. Also, the ED50 entry in assay [4] and in assay [5] was “inactive” throughout.

With `CCCN(Cc1ccccc1)C1CCc2cccc(O)c2C1` (stereo not given), the results for the ED50 in assay [1], in [2] and in [3] were 2.7 µmol/kg, 2.9 µmol/kg and 2.3 µmol/kg, respectively. Also, the ED50 result in assay [4] and in assay [5] was “inactive” each time.

On to `CCCN(CCC)C1CCc2cccc(O)c2C1` (racemic), for which the ED50 in assay [1] turned out to be 0.052 µmol/kg; in assay [2] it was 0.052 µmol/kg; in [3] it was 0.063 µmol/kg. Further, the ED50 entry in [4] and in assay [5] was “inactive” each time.

As to `CCN(CC)C(=O)[C@@H]1C=C2c3cccc4[nH]cc(c34)C[C@H]2N(C)C1` [LYSERGIDE], the ED50 in assay [1] turned out to be 0.036 µmol/kg; in [2] it was 0.035 µmol/kg; in [3], 0.036 µmol/kg; in the assay on Rattus norvegicus [6], 0.39 µmol/kg; in the assay with Rattus norvegicus [7], 0.395 µmol/kg.

Take `CCCN(CCC)C1CCc2c(O)ccc(O)c2C1` (stereo not given): the ED50 entry in the assay with Rattus norvegicus [8], with Rattus norvegicus [9] and with Rattus norvegicus [10] was “inactive” throughout. For the same molecule, the ED50 with Rattus norvegicus [6] was 5.2 µmol/kg; in the assay on Rattus norvegicus [7] it was 5.4 µmol/kg.

Consider `CCCCCCCCNC1CCc2cccc(O)c2C1` (stereo not given), for which the ED50 entry (with Rattus norvegicus [8]; with Rattus norvegicus [9]; in the assay with Rattus norvegicus [10]; in assay [4]; in [5]) was “inactive” throughout.

Take `CCCN(CCC)C1CCc2c(OC)ccc(OC)c2C1` (stereo not given): the ED50 result with Rattus norvegicus [8], in the assay with Rattus norvegicus [9] and in the assay with Rattus norvegicus [10] was “inactive” throughout. In addition, the ED50 stood at 0.905 µmol/kg with Rattus norvegicus [6] and 1.24 µmol/kg in the assay on Rattus norvegicus [7].

Turning to `CCCN(CC)C1CCc2cccc(O)c2C1` (stereo not given), the ED50 amounted to 0.057 µmol/kg in [1], 0.059 µmol/kg in assay [2] and 0.066 µmol/kg in [3]. In addition, the ED50 result in assay [4] and in assay [5] was “inactive” in each case.

For the molecule `CNC1CCc2cccc(O)c2C1` (stereo not given), the ED50 is 1.5 µmol/kg in assay [1], 1.6 µmol/kg in assay [2] and 1.8 µmol/kg in assay [3]. Also, the ED50 entry in assay [4] and in [5] was “inactive” throughout.

For the molecule `CCNC1CCc2cccc(O)c2C1` (stereo not given), the ED50 in [1] turned out to be 0.27 µmol/kg; in assay [2], 0.2 µmol/kg; in assay [3], 0.22 µmol/kg. For the same molecule, the ED50 entry in [4] and in assay [5] was “inactive” each time.

Take `CCCCNC1CCc2cccc(O)c2C1` (stereo not given): the results for the ED50 in assay [1], in assay [2] and in [3] were 4.3 µmol/kg, 4.5 µmol/kg and 6.3 µmol/kg, respectively. The ED50 entry in assay [4] and in assay [5] was “inactive” throughout.

`CCCNC1CCc2cccc(O)c2C1` (stereo not given): the ED50 in assay [1] stood at 0.14 µmol/kg; in assay [2], 0.15 µmol/kg; in assay [3], 0.18 µmol/kg. For the same molecule, the ED50 entry in [4] and in assay [5] was “inactive” in each case.

Consider `CCCCN(CCCC)C1CCc2cccc(O)c2C1` (stereo not given), for which the figures for the ED50 in [1], in assay [2] and in [3] were 5 µmol/kg, 6.6 µmol/kg and 5.7 µmol/kg, respectively. Moreover, the ED50 result in [4] and in [5] was “inactive” in each case.

Regarding `CCN(CC)C1CCc2cccc(O)c2C1` (stereo not given), the ED50 in assay [1] was 0.054 µmol/kg; in [2], 0.068 µmol/kg; in assay [3], 0.07 µmol/kg. The ED50 result in assay [4] and in assay [5] was “inactive” in each case.

Turning to `CCCN(CCC)[C@H]1CCc2cccc(O)c2C1`, the results for the ED50 in assay [1], in assay [2] and in assay [3] were 0.061 µmol/kg, 0.065 µmol/kg and 0.077 µmol/kg, respectively. The ED50 entry in assay [4] and in [5] was “inactive” throughout.

On to `CCCN(CCC)C1CCc2cccc(OC)c2C1` (stereo not given), for which the ED50 in [1] turned out to be 0.34 µmol/kg; in assay [2], 0.29 µmol/kg; in assay [3] it was 0.23 µmol/kg. Besides, the ED50 entry in assay [4] and in assay [5] was “inactive” in each case.

For `CC(C)NC1CCc2cccc(O)c2C1` (stereo not given), the values for the ED50 in [1], in assay [2] and in [3] were 2.6 µmol/kg, 2.9 µmol/kg and 4.1 µmol/kg, respectively. Besides, the ED50 result in assay [4] and in assay [5] was “inactive” each time.
